# Assay outcomes as filed in PubChem.
# A selection: hits, their analogues and other compounds. The true share with any hit is near 1%.
# Fh CTSL1 inh – blocks F. hepatica cathepsin L1 in PFM18AAP counter-screen. 300,000 tested, 0.49% active. recombinant F. hepatica cathepsin L1, Z-Leu-Arg-MCA fluorescence. inhibition, % at 5.96 µM. AID 1906;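 active means inhibition above the mean of all tested compounds plus 3 SD, set per screening campaign, cut at about 17% in these data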
# Arr AP2 block – blocks beta-arrestin peptide binding to AP2 adaptin; FITC-arrestin peptide / GST-AP2 beads, flow cytometry; AP2 beta2 appendage carries R879A mutation; inhibition, % at 10 µM; 340,000 tested, 0.31% active; AID 504490;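 active means inhibition above a set limit, near 3 SD of compounds lacking own fluorescence, cut at about 54% in these data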
#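 System: GST-AP2 R879A glutathione beads | Also added: FITC-arrestin peptide, 50 nM | Times: 12 min plus 1 h, RT | Signal: Bead flow cytometry, FITC channel | Buffer or medium: PBS with 0.05% Tween 20 and 0.1% BSA | Read-out basis: Percent drop in bead-associated FITC signal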
# Lipid droplet – hepatic lipid droplet formation modulation; AML12 mouse hepatocytes, oleate lipid droplets, BODIPY imaging; inhibition, % at 6.5 µM; 240,000 tested, 0.4% active; AID 1656;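 active means lipid droplet intensity inhibited by at least 50%, with more than 500 cells counted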
#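 Assay system: AML12 hepatocytes (mouse); Probe or stimulus: oleic acid at 100 µM to induce lipid droplet formation; Dosing: compound at 6.5 µM only; Schedule: compound with oleate, overnight; Detection: fluorescence imaging, 20x objective, two fields per well; Measure: % inhibition of lipid droplet signal.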
# p-CIP stab down – p/CIP protein destabilization; F442A p/CIP-EGFP cells, EGFP fluorescence, 16 h; Q05BA5; 290,000 tested, 0.01% active; decrease of EGFP signal, % at 10 µM;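 active means EGFP signal decrease of at least 30% at 10 µM or well 3 SD below plate mean, unless failing retest; inactive means the rest, including hits failing retest or dose response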
# Target sequence (Q05BA5 1-1403): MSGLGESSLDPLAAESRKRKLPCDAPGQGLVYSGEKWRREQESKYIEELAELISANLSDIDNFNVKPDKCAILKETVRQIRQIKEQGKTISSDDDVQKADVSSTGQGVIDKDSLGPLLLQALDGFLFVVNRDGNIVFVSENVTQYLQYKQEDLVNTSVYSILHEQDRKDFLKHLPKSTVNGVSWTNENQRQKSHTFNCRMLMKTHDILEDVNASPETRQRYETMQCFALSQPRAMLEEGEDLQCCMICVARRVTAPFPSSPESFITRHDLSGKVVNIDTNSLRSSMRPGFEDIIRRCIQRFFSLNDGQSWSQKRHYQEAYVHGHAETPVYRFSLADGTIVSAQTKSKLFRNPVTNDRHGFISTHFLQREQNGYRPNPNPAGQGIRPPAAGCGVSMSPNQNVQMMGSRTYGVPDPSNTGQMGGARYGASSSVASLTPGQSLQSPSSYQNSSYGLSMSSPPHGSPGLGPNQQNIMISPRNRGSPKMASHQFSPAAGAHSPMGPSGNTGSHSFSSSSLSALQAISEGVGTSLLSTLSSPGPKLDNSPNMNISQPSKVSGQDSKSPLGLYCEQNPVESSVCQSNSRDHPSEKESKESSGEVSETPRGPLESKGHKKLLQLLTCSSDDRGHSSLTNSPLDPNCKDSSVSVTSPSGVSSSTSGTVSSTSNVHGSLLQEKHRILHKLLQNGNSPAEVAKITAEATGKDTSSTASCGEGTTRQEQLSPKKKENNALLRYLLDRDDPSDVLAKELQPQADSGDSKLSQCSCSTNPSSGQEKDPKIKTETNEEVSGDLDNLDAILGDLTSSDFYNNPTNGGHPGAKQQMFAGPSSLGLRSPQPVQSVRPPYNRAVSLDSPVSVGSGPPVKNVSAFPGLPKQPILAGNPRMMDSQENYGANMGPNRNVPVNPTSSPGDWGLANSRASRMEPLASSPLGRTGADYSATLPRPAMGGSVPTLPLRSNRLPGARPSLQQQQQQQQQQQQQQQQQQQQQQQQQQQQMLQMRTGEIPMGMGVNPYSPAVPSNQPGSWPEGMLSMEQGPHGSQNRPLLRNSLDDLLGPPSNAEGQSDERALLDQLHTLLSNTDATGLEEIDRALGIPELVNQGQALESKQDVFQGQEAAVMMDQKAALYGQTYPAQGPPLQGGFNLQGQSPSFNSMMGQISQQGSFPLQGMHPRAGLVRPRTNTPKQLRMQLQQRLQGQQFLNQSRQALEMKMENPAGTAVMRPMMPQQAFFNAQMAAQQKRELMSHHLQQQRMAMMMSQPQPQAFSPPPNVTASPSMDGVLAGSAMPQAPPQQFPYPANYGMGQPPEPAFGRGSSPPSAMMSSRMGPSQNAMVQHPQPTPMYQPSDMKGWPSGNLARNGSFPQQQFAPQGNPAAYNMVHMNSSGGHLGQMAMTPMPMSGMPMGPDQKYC
# Lipid drop inh – confirmation of inhibitors of hepatic lipid droplet formation. AML12 mouse hepatocytes, BODIPY lipid droplet imaging; droplets induced with 100 µM oleic acid. inhibition, % at 5.2 µM. 870 tested, 65% active. shares compounds with Lipid droplet;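 active means inhibition of lipid droplet metric at least 50%, with more than 300 cells in each of four replicates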
# AML12 cytotox – toxic to AML12 mouse hepatocytes in counter-screen | AID 463200 | 870 tested, 3% active | DAPI nuclear morphology cytotoxicity imaging; hits give high values; cells fed 100 µM oleate overnight | shares compounds with Lipid droplet | z-score at 5 µM; in the data active means z-score above about 6.3;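 further: compound exposure lasted overnight at 37 °C before fixation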
# AML12 tox ATP – AML12 hepatocyte cytotoxicity, confirmed; AML12 mouse hepatocyte viability, ATP luminescence; cells loaded with 100 µM oleic acid; shares compounds with Lipid droplet; cytotoxicity, % at 50 µM; 530 tested, under 10 active;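 active means cytotoxicity above 50% in each of four replicates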;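 further: compound exposure lasted overnight at 37 °C before the ATP read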
# A number is an active result; i = inactive; ? = inconclusive; nt = no result shown.
SMILES,Fh CTSL1 inh,Arr AP2 block,Lipid droplet,p-CIP stab down,Lipid drop inh,AML12 cytotox,AML12 tox ATP
CCC(C(=O)NCc1cccc(C)c1)n1nc(C)c2c(C)n(-c3ccccc3)nc2c1=O (stereo not drawn),i,i,64,i,78,i,i
CCN(Cc1ccccc1)C(=O)C1CCN(C(=O)Nc2ccccc2)CC1,i,i,77.2,i,104.4,i,i
Cc1ccc(-c2noc(COc3ccccc3C)n2)cc1,i,i,i,i,nt,nt,nt
COc1ccc(OC)c(NC(=O)CSc2nc(C)cs2)c1,i,i,i,i,nt,nt,nt
O=C(CCNC(=O)c1ccccc1Cl)Nc1ccc2c(c1)OCO2,i,i,i,i,nt,nt,nt
COc1ccc(C2(c3ccc(OC)cc3)NC(=O)N(CC(=O)Nc3cc(C)ccc3OC)C2=O)cc1,i,i,86.3,i,106.3,i,i
O=C(NC1CC2CCCC(C1)N2C(=O)NCc1ccccc1)C1CC1 (stereo not drawn),i,i,nt,i,nt,nt,nt
Cc1c(S(=O)(=O)c2ccccn2)c(N)n(Cc2ccccc2)c1C,i,i,60.9,i,i,i,nt
O=C(NC(=S)Nc1ccccc1N1CCCC1)c1ccccc1[N+](=O)[O-],i,i,i,i,nt,nt,nt
COC(=O)c1c(NC(=O)C(=O)NCCCN2CCOCC2)sc2c1CC(C)(C)OC2,i,i,i,i,nt,nt,nt
CC1CCCCN1Cc1c(O)ccc2c(=O)c(-c3ccccc3)coc12 (stereo not drawn),i,i,87,i,i,i,nt
OC(COc1ccc2cc(Br)ccc2c1)Cn1ccnc1 (stereo not drawn),i,i,53,i,i,i,nt
CCOc1ccc(CCNC(=O)CCc2nc(-c3ccc(OC)cc3)no2)cc1OCC,i,i,69,i,108,i,i
Cc1cccc(NC(=O)c2ccc3c(c2)C(=O)N(c2ccccn2)C3=O)c1C,i,i,i,i,nt,nt,nt
CCOc1ccc(NC(=O)CSc2nc3ccccc3nc2N2CCCC2)cc1,i,i,81.1,i,106.3,i,i
CCc1ccc(NC(=O)CSc2nnc(C)c(=O)n2N)cc1,i,i,58.3,i,89.1,i,i
Cc1ccc(NC(=O)Nc2cnccn2)cc1Cl,i,i,i,i,nt,nt,nt
COc1ccccc1N1CCN(C(=O)CSc2nc3ccccc3nc2N2CCC(C)CC2)CC1,i,i,51.6,i,i,i,nt
CCc1cc(SC#N)cc(CC)c1NC(=O)CCl,i,i,81,i,79,i,i
O=C(O)CS(=O)(=O)c1ccc(Oc2ccc(S(=O)(=O)CC(=O)O)cc2)cc1,i,nt,nt,i,nt,nt,nt
Cc1sc(NC(=O)Cc2ccc3c(c2)OCO3)nc1-c1ccc2c(c1)CCN2C(=O)c1ccccc1F,i,i,51,i,83,i,i
CCC(=O)N(CC)c1nc(-c2cc(OC)ccc2OC)cs1,i,i,i,i,nt,nt,nt
COC(=O)C1=C(C)N=c2s/c(=C3\C(=O)Nc4ccccc43)c(=O)n2C1c1ccccc1 (stereo not drawn),nt,nt,60,i,56,i,69
O=C(c1cccnc1)N1CCN(C(=O)c2cccc(Cl)c2)CC1,i,i,i,i,nt,nt,nt
COc1ccc(C(C)=O)cc1CSc1nnc(Nc2ccc(C)cc2C)s1,i,i,90,i,i,i,nt
SMILES,Fh CTSL1 inh,Arr AP2 block,Lipid droplet,p-CIP stab down,Lipid drop inh,AML12 cytotox,AML12 tox ATP
Cc1ccc(-n2nc3c(=O)n(CC(=O)NCCCc4ccccc4)nc(C)c3c2C)cc1,i,i,65,i,81,i,i
Cc1ccc(O)c(NC(=O)C2=CC(c3cccs3)=NS(=O)(=O)N2C)c1,i,i,?,i,nt,nt,nt
CCn1c(O)c(/C=C/C=C/C=Nc2ccccc2)sc1=S,i,i,i,i,nt,nt,nt
COc1ccc(C2C(C#N)=C(N)OC3=C2C(=O)CC(C)(C)C3)cc1Cn1cc([N+](=O)[O-])cn1 (stereo not drawn),i,i,i,i,nt,nt,nt
O=C(/C=C/c1ccc(Cl)cc1)Nn1c(-c2cccs2)nc2ccccc2c1=O,i,i,i,i,nt,nt,nt
COCCCNc1nc2ccccc2nc1NS(=O)(=O)c1ccc(C)c(C)c1,i,i,i,i,nt,nt,nt
COc1cc(/C=N/N2CCN(C3c4ccccc4-c4ccccc43)CC2)ccc1O,i,i,i,i,nt,nt,nt
COc1ccc(C2CC(c3cccs3)=NN2C(=O)c2ccc(Br)o2)cc1 (stereo not drawn),i,i,83,i,93,i,i
